Experimental data published in ChEMBL document CHEMBL4513216, “Probing the Open Global Health Chemical Diversity Library for Multistage-Active Starting Points for Next-Generation Antimalarials” (ACS Infect Dis, 2020).

Assay: Toxicity liver stage against HepG2, at 10uM
Type: cell-based
Parameters: test concentration 10 uM, cell line HepG2-A16-CD81EGFP
Details: human, HepG2-A16-CD81EGFP cells; read-out: INHIBITION
In short: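 Uninfected HepG2-A16-CD81EGFP cells, 3 × 10^3 per well, 1536-well, plated on prespotted compound at 10 μM final, parasite-free screening media added to match infected plates; puromycin 10 μM positive, DMSO 0.5% negative; run in parallel with 48 h PbLuc assay at 37 °C, 5% CO2; viability by CellTiter-Glo luminescence, normalized to controls.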

First: CNC(=O)CN1CCC(NC(=O)C(C)Oc2ccccc2C#N)CC1 (configuration not stated)
Second: CCS(=O)(=O)c1ccccc1N1CCC(NC(=O)c2ccc[nH]2)CC1
The cytotoxicity at 10 µM of the first is higher: 1.97% for the first, -8.26% for the second.

First: Cc1cnc2n(c1=O)C(CC(=O)NCc1ccc(F)cc1)CS2 (configuration not stated)
Second: COC(=O)CCNC(=O)c1cnc(Cc2ccc(F)cc2)s1
The cytotoxicity at 10 µM of the first is higher: 6.47% for the first, -5.87% for the second.

Going from O=C(Oc1ccccc1)N1CCC(CNS(=O)(=O)c2cccnc2)CC1 to O=C(c1cccc(S(=O)(=O)NCCCn2cccn2)c1)N1CCOCC1, the cytotoxicity at 10 µM falls from 11.1% to 5.78%.

First: O=C(C1=CCCC1)N1C[C@H](OCc2cccnc2)[C@H]2OCCC[C@H]21
Second: Cc1cnn(C2CN(Cc3nc(-c4cccnc4)no3)C2)c1
The cytotoxicity at 10 µM of the first is higher: 7.86% for the first, 3.03% for the second.

Going from Cc1nc(N2CCCC2)nc2c1CCN(C(=O)C(C)C)CC2 to O=C(c1ccccc1F)N1CCCn2c(CN3CCCCC3)nnc2C1, the cytotoxicity at 10 µM falls from 5.02% to -71.5%.

First: Cc1ncsc1CN1CC[C@H]2OCC[C@@]2(C(=O)N(C)C)C1
Second: c1csc(CN2CCCC3(COCCN(c4cnccn4)C3)C2)c1 (configuration not stated)
The cytotoxicity at 10 µM of the first is higher: 2.93% for the first, -68.7% for the second.

Going from COCCNC(=O)Cn1c(-c2cccc(Cl)c2)nc(C)c(CCO)c1=O to COCCCNC(=O)c1ccccc1S(C)(=O)=O, the cytotoxicity at 10 µM falls from -0.86% to -2.83%.

First: CC(O)CNc1c(NCc2ccco2)c(=O)c1=O (configuration not stated)
Second: CCc1ccc(C(COC)NC(=O)c2ccc(NC(C)=O)cc2)o1 (configuration not stated)
The cytotoxicity at 10 µM of the first is higher: -3.04% for the first, -3.91% for the second.

Compared with Cc1nn(CCC(=O)N(C)Cc2c(Cl)cnn2C)cc1Br, Cc1noc(C)c1CN(C)C(=O)Nc1cnn(CC2CCCO2)c1 (configuration not stated) is lower in cytotoxicity at 10 µM: 1.29% for the first, -2.77% for the second.

Compared with CC(NC(=O)c1ccc(Cl)cc1)c1nnc(SCC(=O)O)n1C (configuration not stated), Cn1c(CO)cnc1SC(C(N)=O)c1ccccc1 (configuration not stated) is lower in cytotoxicity at 10 µM: -9.35% for the first, -48.8% for the second.

Compared with Cc1cccc(C)c1Nc1noc2c1CN(C(=O)c1c[nH]nc1C)CC2, CC(C(N)=O)N1CCc2onc(-c3cccc(F)c3)c2C1 (configuration not stated) is lower in cytotoxicity at 10 µM: 6.22% for the first, 3.38% for the second.

Compared with c1cc(CN2CCC[C@@H](Cn3nnc(-c4cnccn4)n3)C2)ccn1, Fc1ccc(CN2CCC(c3noc(-c4cnccn4)n3)CC2)cc1F is higher in cytotoxicity at 10 µM: -0.45% for the first, 2.35% for the second.

First: CN(CC1(C)COC1)C(=O)c1cc(-c2ccn(C)n2)nc2ccccc12
Second: Cc1cc(-c2cnc(C)nc2CN(C)C(=O)c2ccccn2)on1
The cytotoxicity at 10 µM of the first is higher: 9.81% for the first, 7.95% for the second.

Going from CCSCc1nc(O)c2nnn(C3CCN(Cc4ccoc4)CC3)c2n1 to CCc1ncc(CN2CCC(O)(c3ccccc3F)CC2)cn1, the cytotoxicity at 10 µM falls from 4.71% to -4.68%.

Compared with Cc1ccnc(NC(=O)c2cncc(C3CCNCC3)n2)c1, Cc1ncc2c(n1)CN(CC(=O)Nc1cccnc1)CC2 is higher in cytotoxicity at 10 µM: -9.48% for the first, 0.66% for the second.

Compared with CC1Cc2ccccc2N1C(=O)Cn1nc(-c2cccs2)cc(N)c1=O (configuration not stated), O=C(Cc1cccc(O)c1)N1CCC2(CC1)c1ccccc1CC2O (configuration not stated) is higher in cytotoxicity at 10 µM: -10.6% for the first, 2.28% for the second.

First: CC(=O)N[C@@H]1C[C@H](c2ccc(OCCO)cc2)OC2(CCOCC2)C1
Second: Cc1ccc(CN2CCOCC2)cc1NC(=O)c1ccsc1
The cytotoxicity at 10 µM of the first is lower: -21.2% for the first, 3.22% for the second.

First: Cc1cc(CCC(N)=O)cc(C2CCCN2Cc2ccccn2)n1 (configuration not stated)
Second: Cc1nc(C2CCCN2C(=O)CCc2ccccc2)ncc1C(N)=O (configuration not stated)
The cytotoxicity at 10 µM of the first is higher: -16.7% for the first, -19.5% for the second.

First: Nc1nc2nc(C3CCCN(C(=O)c4cncs4)C3)ccc2s1 (configuration not stated)
Second: NCC1Cc2cc(-c3cncc(C(=O)N4CCCCC4)n3)cc(F)c2O1 (configuration not stated)
The cytotoxicity at 10 µM of the first is higher: -19.1% for the first, -51.8% for the second.

Going from CC(CN1CCOC1=O)NC(=O)c1ccccc1Oc1ccccc1 (configuration not stated) to CN(CCCOc1ccccc1)C(=O)CN1CCc2cncnc2C1, the cytotoxicity at 10 µM falls from 1.2% to -2.06%.

Compared with Cc1nn2cccnc2c1C(=O)NCc1ccccc1OCC1CC1, CCc1nccc(CN2CCC(CNC(=O)Nc3ccccc3)C2)n1 (configuration not stated) is higher in cytotoxicity at 10 µM: -48.4% for the first, 9.99% for the second.

First: NC(=O)C1CCN(C(=O)NC2CCc3cc(Cl)ccc32)CC1 (configuration not stated)
Second: NC(=O)CCN1CCC(C(=O)c2cc(F)ccc2F)CC1
The cytotoxicity at 10 µM of the first is higher: 1.67% for the first, -4.89% for the second.

First: COCc1nccc(C2CCCN(Cc3ccc(C#N)cc3)C2)n1 (configuration not stated)
Second: CN1CCN(Cc2ccsc2)Cc2cccnc21
The cytotoxicity at 10 µM of the first is higher: 6.45% for the first, -77.9% for the second.

Going from CCS(=O)(=O)N(C)C1CCN(C(=O)c2cc(C)cc(C)c2)CC1 to Cc1ccc(C(=O)N2CCC(c3nccn3C(C)C)CC2)c(=O)[nH]1, the cytotoxicity at 10 µM falls from 11.5% to 4.75%.

First: CC(O)CN1CCN(C(=O)CN(C)c2ccc(C#N)cn2)CC1 (configuration not stated)
Second: CC(C)c1ncncc1C(=O)N1CCN(Cc2ccsc2)CC1
The cytotoxicity at 10 µM of the first is higher: -0.785% for the first, -4.49% for the second.

Compared with NC(=O)CN1CCN(c2ccnc3c(F)ccc(F)c23)CC1, O=S(=O)(NCc1ccc(S(=O)(=O)N2CCCC2)s1)c1ccc(F)cc1Cl is lower in cytotoxicity at 10 µM: 0.315% for the first, -39.9% for the second.

First: COc1ccc(-n2ccc(C(=O)N(CCN(C)C)C(C)C)n2)cc1
Second: COCCn1ccc2cc(NC(C)=O)ccc21
The cytotoxicity at 10 µM of the first is higher: -3.29% for the first, -12% for the second.

Going from CCn1cc(S(=O)(=O)N2CCCSc3ccccc32)cn1 to Cc1cnn(CCCN2C(=O)CCc3ccccc32)c1, the cytotoxicity at 10 µM falls from 9.25% to 1.39%.

Compared with COCC(C)NC(=O)CN1CCC(C)CC1 (configuration not stated), CC(CCNC(=O)N(C)CC1CCOCC1)N1CCCCC1 (configuration not stated) is higher in cytotoxicity at 10 µM: -9.32% for the first, 8.63% for the second.

First: O=C(NCC(F)F)N1CCC(n2ccc(C(F)(F)F)n2)CC1
Second: Cc1ccc(CNC(=O)CCN2CCOC(C(F)(F)F)C2)cc1 (configuration not stated)
The cytotoxicity at 10 µM of the first is lower: -10.2% for the first, 3.71% for the second.

First: CC(=O)NCC(=O)N1Cc2nccn2CC(CN2CCCC2=O)C1 (configuration not stated)
Second: Cc1noc(C)c1CN1Cc2nccn2CC(CN2CCOCC2)C1 (configuration not stated)
The cytotoxicity at 10 µM of the first is higher: -76.9% for the first, -82% for the second.

First: OC1CCCN(Cc2cn(CC3CCN(C4CCSCC4)CC3)nn2)C1 (configuration not stated)
Second: NC1CCC(CN2CCCn3nc(CNC(=O)C4CCC4)cc3C2)CC1 (configuration not stated)
The cytotoxicity at 10 µM of the first is lower: -61% for the first, 4.03% for the second.

First: CC(C)n1cc(CN(Cc2ccc(F)cc2)CC2CCCO2)cn1 (configuration not stated)
Second: CC(C)c1nc(-c2ccnc(N3CCNCC3)n2)no1
The cytotoxicity at 10 µM of the first is lower: -3.47% for the first, 1.01% for the second.

First: CC(C)[C@H]1CN(CCS(C)(=O)=O)C[C@@H]1NC(=O)c1ccc(=O)[nH]c1
Second: CC(C)NC(=O)N1C[C@@H]2C[C@H](C(=O)NCc3ccccc3)[C@H](C1)O2
The cytotoxicity at 10 µM of the first is higher: 3.06% for the first, -0.594% for the second.

First: Cc1nc(CN2CCCC2c2c(C)nn(C)c2Cl)oc1C (configuration not stated)
Second: O=C(CCc1cscn1)N1CCCC1c1noc(C2CC2)n1 (configuration not stated)
The cytotoxicity at 10 µM of the first is higher: -3.33% for the first, -10.9% for the second.

Compared with c1ccc(-n2cc(CNCC3CCCN3c3cccnn3)nn2)cc1 (configuration not stated), O=C(c1csc(-c2nnc[nH]2)n1)N1CCCCC1Cn1cccn1 (configuration not stated) is lower in cytotoxicity at 10 µM: -1.47% for the first, -4.49% for the second.

First: CC(C)c1n[nH]c(C2CN(C(=O)c3cc(C(N)=O)cs3)CCO2)n1 (configuration not stated)
Second: CN1CCOCC2(CCCN(C(=O)c3cnccn3)C2)C1 (configuration not stated)
The cytotoxicity at 10 µM of the first is higher: 1.17% for the first, -75.4% for the second.

Going from Cc1cn2c(n1)CCC(NC(=O)Cn1cncn1)C2 (configuration not stated) to O=C(COCC1CC1)N1CCCC(n2cncn2)C1 (configuration not stated), the cytotoxicity at 10 µM rises from -3.86% to -3.54%.

First: Cc1noc(C2CCN(C(=O)CCCNc3ncccn3)CC2)n1
Second: COCC1CC2(CCN(CC3CC3)CC2)CN1c1ncccn1 (configuration not stated)
The cytotoxicity at 10 µM of the first is lower: -6.69% for the first, 14.1% for the second.

Compared with CCOc1ccc(Cl)cc1C1CCCN1 (configuration not stated), O=C(NCC1(COc2cnccn2)C[C@@H](O)[C@@H](O)C1)C1CC1 (some centres not stated) is higher in cytotoxicity at 10 µM: -12.3% for the first, 7.92% for the second.

Compared with O=C(C1CCOCC1)N1CCC2(CCN(Cc3nccs3)CC2)CC1, Cn1cc(N2CC3(COCCN(Cc4ccsc4)C3)OCC2=O)cn1 (configuration not stated) is higher in cytotoxicity at 10 µM: -83.1% for the first, 3.55% for the second.
